Source: ChEMBL document CHEMBL1123417, “New structure-activity relationships of the quinolone antibacterials using the target enzyme. The development and application of a DNA gyrase assay” (J Med Chem, 1986)
In brackets after ≈: the same amount, converted by molar mass.

Columns and labels:
DNA gyrase = DNA gyrase (Escherichia coli, UniProt P0AES4+P0AES6); assay: Inhibitory concentration in supercoiling inhibition Escherichia coli DNA gyrase assay; format: protein-complex assay; conditions: read-out: I50 (converted)
Procedure, shortened: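 Gyrase A and B subunits purified from E. coli H560, each titrated to fully supercoil relaxed Col E1 plasmid (~0.3 μg/mL). Drug in 0.1 N KOH, 40 min at 30 °C, then ATP for 10 min. SDS/proteinase K quench, 1% agarose gel, ethidium stain. Serial dilutions start at 200 μg/mL. I50 is the mean of the initial-inhibition and 100%-inhibition concentrations.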

[1] = biological target: DNA gyrase (Escherichia coli) (UniProt P0AES6+P0AES4)
Escherichia coli [2] = assay: Antibacterial activity against Escherichia coli (H560)
Escherichia coli [3] = assay: Antibacterial activity against Escherichia coli (vogel)
Klebsiella pneumoniae = assay: Antibacterial activity against Klebsiella pneumonia (MGH-2)
Staphylococcus aureus = assay: Antibacterial activity against Staphylococcus aureus (H228)
Pseudomonas aeruginosa = assay: Antibacterial activity against Pseudomonas aeruginosa (UI-18)
Streptococcus pneumoniae = assay: Antibacterial activity against Streptococcus pneumoniae (SV-1)

Question: With `CCn1cc(C(=O)O)c(=O)c2cc(F)c(N3CCSC3)nc21` as the molecule, how does the IC50 (DNA gyrase) read?
Answer: Its IC50 is 201 µM.

Question: What about the gyrase cleavage conc [1] of the same molecule?
Answer: Its gyrase cleavage conc is 5 µg/mL.

Question: What about the MIC (Escherichia coli [2]) of the same molecule?
Answer: Its MIC is 0.4 µg/mL (≈ 1.24 µM).

Question: And the MIC (Escherichia coli [3])?
Answer: The MIC was 0.1 µg/mL (≈ 0.309 µM).

Question: And the MIC (Klebsiella pneumoniae)?
Answer: Its MIC is 0.4 µg/mL (≈ 1.24 µM).

Question: And the MIC (Staphylococcus aureus)?
Answer: The MIC was 0.05 µg/mL (≈ 0.155 µM).

Question: What about the MIC (Pseudomonas aeruginosa) of the same molecule?
Answer: The MIC was 1.6 µg/mL (≈ 4.95 µM).

Question: And the MIC (Streptococcus pneumoniae)?
Answer: Its MIC is 1.6 µg/mL (≈ 4.95 µM).

Question: For `CCn1cc(C(=O)O)c(=O)c2cc(F)c(N3CCCC3)nc21`, which IC50 (DNA gyrase) is on record?
Answer: The IC50 was 16.4 µM.

Question: And the gyrase cleavage conc [1]?
Answer: The gyrase cleavage conc was 2.5 µg/mL.

Question: And the MIC (Escherichia coli [2])?
Answer: Its MIC is 0.4 µg/mL (≈ 1.31 µM).

Question: And the MIC (Escherichia coli [3])?
Answer: The MIC was 3.1 µg/mL (≈ 10.2 µM).

Question: What about the MIC (Klebsiella pneumoniae) of the same molecule?
Answer: Its MIC is 3.1 µg/mL (≈ 10.2 µM).

Question: And the MIC (Staphylococcus aureus)?
Answer: The MIC was 0.2 µg/mL (≈ 0.655 µM).

Question: What about the MIC (Pseudomonas aeruginosa) of the same molecule?
Answer: The MIC was 6.3 µg/mL (≈ 20.6 µM).

Question: What about the MIC (Streptococcus pneumoniae) of the same molecule?
Answer: Its MIC is 3.1 µg/mL (≈ 10.2 µM).

Question: For `CCn1cc(C(=O)O)c(=O)c2cnc(N3CCNCC3)nc21` [PIPEMIDIC ACID], which IC50 (DNA gyrase) is on record?
Answer: Its IC50 is > 330 µM.

Question: What about the gyrase cleavage conc [1] of the same molecule?
Answer: Its gyrase cleavage conc is 50 µg/mL.

Question: For `CCn1cc(C(=O)O)c(=O)c2cc(F)c(N3CCNCC3)c(F)c21`, which IC50 (DNA gyrase) is on record?
Answer: Its IC50 is 18.7 µM.

Question: And the gyrase cleavage conc [1]?
Answer: Its gyrase cleavage conc is 1 µg/mL.

Question: And the MIC (Escherichia coli [2])?
Answer: Its MIC is 0.1 µg/mL (≈ 0.296 µM).

Question: What about the MIC (Escherichia coli [3]) of the same molecule?
Answer: Its MIC is 0.2 µg/mL (≈ 0.593 µM).

Question: What about the MIC (Klebsiella pneumoniae) of the same molecule?
Answer: Its MIC is 0.1 µg/mL (≈ 0.296 µM).

Question: What about the MIC (Staphylococcus aureus) of the same molecule?
Answer: Its MIC is 3.1 µg/mL (≈ 9.19 µM).

Question: What about the MIC (Pseudomonas aeruginosa) of the same molecule?
Answer: The MIC was 1.6 µg/mL (≈ 4.74 µM).

Question: What about the MIC (Streptococcus pneumoniae) of the same molecule?
Answer: The MIC was 3.1 µg/mL (≈ 9.19 µM).

Question: Which IC50 (DNA gyrase) does the source give for `CCn1cc(C(=O)O)c(=O)c2cc3c(cc21)OCO3` [OXOLINIC ACID] here?
Answer: The IC50 was 95.7 µM.

Question: What about the gyrase cleavage conc [1] of the same molecule?
Answer: The gyrase cleavage conc was 10 µg/mL.

Question: Which results are given for `CCn1cc(C(=O)O)c(=O)c2cnc(N3CCCC3)nc21` [PIROMIDIC ACID]?
Answer: IC50 (DNA gyrase): > 347 µM; gyrase cleavage conc [1]: 38 µg/mL

Question: Which IC50 (DNA gyrase) does the source give for `CCn1cc(C(=O)O)c(=O)c2cc(F)c(-n3cccc3)cc21` [IRLOXACIN] here?
Answer: The IC50 was 93.2 µM.

Question: And the gyrase cleavage conc [1]?
Answer: The gyrase cleavage conc was 2.5 µg/mL.

Question: What about the MIC (Escherichia coli [2]) of the same molecule?
Answer: The MIC was 1.6 µg/mL (≈ 5.33 µM).

Question: And the MIC (Escherichia coli [3])?
Answer: The MIC was 1.6 µg/mL (≈ 5.33 µM).

Question: And the MIC (Klebsiella pneumoniae)?
Answer: Its MIC is 1.6 µg/mL (≈ 5.33 µM).

Question: What about the MIC (Staphylococcus aureus) of the same molecule?
Answer: Its MIC is 0.4 µg/mL (≈ 1.33 µM).

Question: What about the MIC (Pseudomonas aeruginosa) of the same molecule?
Answer: Its MIC is 12.5 µg/mL (≈ 41.6 µM).

Question: What about the MIC (Streptococcus pneumoniae) of the same molecule?
Answer: The MIC was 12.5 µg/mL (≈ 41.6 µM).

Question: For `CN1CCN(c2c(F)cc3c(=O)c(C(=O)O)cn(CCF)c3c2F)CC1` [FLEROXACIN], which IC50 (DNA gyrase) is on record?
Answer: The IC50 was 10.3 µM.

Question: What about the gyrase cleavage conc [1] of the same molecule?
Answer: Its gyrase cleavage conc is 2.5 µg/mL.

Question: For `COn1cc(C(=O)O)c(=O)c2cc3c(cc21)OCO3` [MILOXACIN], which IC50 (DNA gyrase) is on record?
Answer: Its IC50 is 190 µM.

Question: And the gyrase cleavage conc [1]?
Answer: The gyrase cleavage conc was 10 µg/mL.

Question: And the MIC (Escherichia coli [2])?
Answer: Its MIC is 0.4 µg/mL (≈ 1.52 µM).

Question: And the MIC (Escherichia coli [3])?
Answer: The MIC was 0.4 µg/mL (≈ 1.52 µM).

Question: And the MIC (Klebsiella pneumoniae)?
Answer: The MIC was 0.2 µg/mL (≈ 0.76 µM).

Question: And the MIC (Staphylococcus aureus)?
Answer: Its MIC is 6.3 µg/mL (≈ 23.9 µM).

Question: What about the MIC (Pseudomonas aeruginosa) of the same molecule?
Answer: Its MIC is 12.5 µg/mL (≈ 47.5 µM).

Question: And the MIC (Streptococcus pneumoniae)?
Answer: Its MIC is 100 µg/mL (≈ 380 µM).

Question: For `CCn1cc(C(=O)O)c(=O)c2cc(F)c(N3CCNCC3)nc21` [ENOXACIN], which IC50 (DNA gyrase) is on record?
Answer: Its IC50 is 87.4 µM.

Question: What about the gyrase cleavage conc [1] of the same molecule?
Answer: The gyrase cleavage conc was 5 µg/mL.

Question: How did the IC50 (DNA gyrase) turn out when `CCn1cc(C(=O)O)c(=O)c2cc(F)c(N3CCCC3)cc21` was run?
Answer: The IC50 was 85.4 µM.

Question: And the gyrase cleavage conc [1]?
Answer: Its gyrase cleavage conc is 5 µg/mL.

Question: And the MIC (Escherichia coli [2])?
Answer: Its MIC is 1.6 µg/mL (≈ 5.26 µM).

Question: What about the MIC (Escherichia coli [3]) of the same molecule?
Answer: Its MIC is 1.6 µg/mL (≈ 5.26 µM).

Question: What about the MIC (Klebsiella pneumoniae) of the same molecule?
Answer: Its MIC is > 100 µg/mL.

Question: What about the MIC (Staphylococcus aureus) of the same molecule?
Answer: The MIC was 0.8 µg/mL (≈ 2.63 µM).

Question: And the MIC (Pseudomonas aeruginosa)?
Answer: Its MIC is > 100 µg/mL.

Question: What about the MIC (Streptococcus pneumoniae) of the same molecule?
Answer: Its MIC is 12.5 µg/mL (≈ 41.1 µM).

Question: `CCn1cc(C(=O)O)c(=O)c2ccc(-c3ccncc3)cc21` [ROSOXACIN] was tested. Which IC50 (DNA gyrase) did it give?
Answer: The IC50 was > 34 µM.

Question: And the gyrase cleavage conc [1]?
Answer: The gyrase cleavage conc was 2.5 µg/mL.

Question: What about the MIC (Escherichia coli [2]) of the same molecule?
Answer: Its MIC is 0.2 µg/mL (≈ 0.68 µM).

Question: What about the MIC (Escherichia coli [3]) of the same molecule?
Answer: Its MIC is 0.2 µg/mL (≈ 0.68 µM).

Question: What about the MIC (Klebsiella pneumoniae) of the same molecule?
Answer: The MIC was 0.4 µg/mL (≈ 1.36 µM).

Question: What about the MIC (Staphylococcus aureus) of the same molecule?
Answer: Its MIC is 0.4 µg/mL (≈ 1.36 µM).

Question: And the MIC (Pseudomonas aeruginosa)?
Answer: Its MIC is 6.3 µg/mL (≈ 21.4 µM).

Question: What about the MIC (Streptococcus pneumoniae) of the same molecule?
Answer: Its MIC is 12.5 µg/mL (≈ 42.5 µM).

Question: Which results are given for `CCn1nc(C(=O)O)c(=O)c2cc3c(cc21)OCO3` [CINOXACIN]?
Answer: IC50 (DNA gyrase): > 381 µM; gyrase cleavage conc [1]: 43 µg/mL

Question: What does the source list for `CNn1cc(C(=O)O)c(=O)c2cc(F)c(N3CCN(C)CC3)cc21` [AMIFLOXACIN]?
Answer: IC50 (DNA gyrase): 18.8 µM; MIC (Escherichia coli [3]): 0.1 µg/mL (≈ 0.299 µM); MIC (Klebsiella pneumoniae): 0.2 µg/mL (≈ 0.598 µM); MIC (Staphylococcus aureus): 1.6 µg/mL (≈ 4.79 µM); MIC (Pseudomonas aeruginosa): 0.8 µg/mL (≈ 2.39 µM); MIC (Streptococcus pneumoniae): 12.5 µg/mL (≈ 37.4 µM)
